ChEMBL document CHEMBL3352113, “Cytoprotective pyridinol antioxidants as potential therapeutic agents for neurodegenerative and mitochondrial diseases” (Bioorg Med Chem, 2014)
Activity calls are given as the source filed them. The rule behind the calls is not given here.

How the values were obtained:
[1] = organism: Bos taurus; assay: Inhibition of bovine heart mitochondrial NADH oxidase complex I/III/IV assessed as remaining activity at 1 uM by spectrophotometry relative to untreated control
[2] = organism: Bos taurus; assay: Inhibition of bovine heart mitochondrial NADH oxidase complex I/III/IV assessed as remaining activity at 5 uM by spectrophotometry relative to untreated control
[3] = organism: Bos taurus; assay: Inhibition of bovine heart mitochondrial NADH oxidase complex I/III/IV assessed as remaining activity at 10 uM by spectrophotometry relative to untreated control
[4] = test system: Lymphocyte; assay: Inhibition of lipid peroxidation in diethyl maleate-treated human lymphocytes obtained from FRDA patient at 100 to 250 nM after 16 hrs using C11-BODIPY581/591 by FACS analysis; type: functional, cell-based
Summary of the method: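 FRDA lymphocytes depleted of glutathione with DEM, probed with C11-BODIPY581/591. Green (oxidized) fluorescence read by flow cytometry at 490/510 nm. Median mean fluorescence taken relative to untreated control and converted to % lipid peroxidation scavenging; mean ± SEM, n = 3.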

[5] = test system: Lymphocyte; assay: Inhibition of ROS generation in diethyl maleate-treated human lymphocytes obtained from FRDA patient compound pretreated at 100 to 500 nM for 16 hrs using DCFH-DA by FACS analysis; type: functional, cell-based
Summary of the method: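 FRDA lymphocytes pretreated with compounds at 100, 250 and 500 nM for 16 h, then given DEM for 80 min to raise ROS. Stained with DCFH-DA for 15 min, then DCF fluorescence read by flow cytometry. Reported as % ROS scavenging; mean ± SEM of three experiments run in duplicate.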

[6] = test system: Lymphocyte; assay: Inhibition of oxidative stress-induced mitochondrial membrane depolarization in diethyl maleate-treated human lymphocytes obtained from FRDA patient assessed as cells with intact mitochondrial membrane potential at 250 nM pretreated for 16 hrs using TMRM by FACS analysis (reference value: 95%); type: functional; set-up: scale not given: the % may be the effect or the level left
[7] = test system: Lymphocyte; assay: Inhibition of oxidative stress-induced mitochondrial membrane depolarization in diethyl maleate-treated human lymphocytes obtained from FRDA patient assessed as cells with intact mitochondrial membrane potential at 100 nM pretreated for 16 hrs using TMRM by FACS analysis (reference value: 95%); type: functional; set-up: scale not given: the % may be the effect or the level left
[8] = test system: Lymphocyte; assay: Inhibition of oxidative stress-induced mitochondrial membrane depolarization in diethyl maleate-treated human lymphocytes obtained from FRDA patient assessed as cells with intact mitochondrial membrane potential at 500 nM pretreated for 16 hrs using TMRM by FACS analysis (reference value: 95%); type: functional; set-up: scale not given: the % may be the effect or the level left
[9] = test system: Lymphocyte; assay: Increase in ATP production in CoQ10-deficient lymphocytes (unknown origin) assessed as cellular ATP level at 5 uM after 48 hrs using luciferin-luciferase reaction by bioluminescence assay relative to control; type: functional
Summary of the method: (§1)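 CoQ10-deficient lymphocyte line GM17932 grown in glucose-free RPMI 1640 with 25 mM galactose, 2 mM glutamine and 10% dialyzed FBS, forcing oxidative phosphorylation. Incubated with compounds at 5, 10 or 25 µM for 48 h. Total intracellular ATP measured by luciferin–luciferase reaction, expressed as % of untreated control.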

[10] = test system: Lymphocyte; assay: Increase in ATP production in CoQ10-deficient lymphocytes (unknown origin) assessed as cellular ATP level at 10 uM after 48 hrs using luciferin-luciferase reaction by bioluminescence assay relative to control; type: functional; summary of the method: as §1
[11] = test system: Lymphocyte; assay: Increase in ATP production in CoQ10-deficient lymphocytes (unknown origin) assessed as cellular ATP level at 25 uM after 48 hrs using luciferin-luciferase reaction by bioluminescence assay relative to control; type: functional; summary of the method: as §1
[12] = test system: Lymphocyte; assay: Cytoprotective activity in human lymphocytes obtained from FRDA patient assessed as viable cells at 0.1 uM after 16 hrs by trypan blue exclusion assay; type: functional; conditions: read-out: Activity
Summary of the method: (§2)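 Lymphocytes from FRDA or Leigh's syndrome patients, grown in RPMI-1640 with 15% fetal calf serum and 2 mM glutamine, kept in log phase. Test agents at 0.1, 0.5 and 2.5 µM; diethyl maleate (DEM) added to deplete glutathione and induce oxidative stress. Viability expressed relative to untreated cells (100%). Values are mean ± SD/SEM as tabulated.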

[13] = test system: Lymphocyte; assay: Cytoprotective activity in human lymphocytes obtained from FRDA patient assessed as viable cells at 0.5 uM after 16 hrs by trypan blue exclusion assay; type: functional; conditions: read-out: Activity; summary of the method: as §2
[14] = test system: Lymphocyte; assay: Cytoprotective activity in human lymphocytes obtained from FRDA patient assessed as viable cells at 2.5 uM after 16 hrs by trypan blue exclusion assay; type: functional; conditions: read-out: Activity; summary of the method: as §2
[15] = test system: Lymphocyte; assay: Cytoprotective activity in human lymphocytes obtained from Leigh's syndrome patient assessed as viable cells at 0.1 uM after 16 hrs by trypan blue exclusion assay; type: functional; conditions: read-out: Activity; summary of the method: as §2
[16] = test system: Lymphocyte; assay: Cytoprotective activity in human lymphocytes obtained from Leigh's syndrome patient assessed as viable cells at 0.5 uM after 16 hrs by trypan blue exclusion assay; type: functional; conditions: read-out: Activity; summary of the method: as §2
[17] = test system: Lymphocyte; assay: Cytoprotective activity in human lymphocytes obtained from Leigh's syndrome patient assessed as viable cells at 2.5 uM after 16 hrs by trypan blue exclusion assay; type: functional; conditions: read-out: Activity; summary of the method: as §2
[18] = Drug metabolism in bovine liver microsomes at 25 uM after 30 mins by reverse phase HPLC analysis; type: ADME, Bos taurus; conditions: cattle, read-out: Drug metabolism
Summary of the method: (§3)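 Compounds incubated 30 min with activated bovine liver microsomes. Remaining parent compound quantified by reversed-phase HPLC and expressed as % recovered; mean ± SD.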

[19] = organism: Bos taurus; assay: Inhibition of bovine heart mitochondrial NADH oxidase complex I/III/IV assessed as remaining activity by spectrophotometry relative to untreated control
[20] = test system: Lymphocyte; assay: Cytoprotective activity in human lymphocytes obtained from FRDA patient assessed as viable cells after 16 hrs by trypan blue exclusion assay; type: functional, cell-based; summary of the method: as §2
[21] = test system: Lymphocyte; assay: Cytoprotective activity in human lymphocytes obtained from Leigh's syndrome patient assessed as viable cells after 16 hrs by trypan blue exclusion assay; type: functional, cell-based; summary of the method: as §2
[22] = test system: Lymphocyte; assay: Inhibition of oxidative stress-induced mitochondrial membrane depolarization in diethyl maleate-treated human lymphocytes obtained from FRDA patient assessed as cells with intact mitochondrial membrane potential pretreated for 16 hrs using TMRM by FACS analysis; type: functional, cell-based
[23] = Metabolic stability in bovine liver microsomes at 25 uM after 30 mins by reverse phase HPLC analysis; type: ADME, Bos taurus; conditions: cattle, read-out: Stability; summary of the method: as §3

SMILES | Activity [1] [%] | Activity [2] [%] | Activity [3] [%] | inhibition [4] | inhibition [5] | Activity [6] [%] | Activity [7] [%] | Activity [8] [%] | Activity [9] [%] | Activity [10] [%] | Activity [11] [%] | viability at 0.1 µM [12] [%] | viability at 0.5 µM [13] [%] | viability at 2.5 µM [14] [%] | viability at 0.1 µM [15] [%] | viability at 0.5 µM [16] [%] | viability at 2.5 µM [17] [%] | inhibition [19] | Activity [20] | Activity [21] | other results
Cc1c(N(C)C)nc(CCCCCCCCCCO)c(O)c1C | 27 | 9 | 6 | inactive | inactive | 36 | 24 | 50 | 50 | 20 | 3 | 17 | 28 | 87 | 20 | 36 | 74 | Dose-dependent effect | Dose-dependent effect | Dose-dependent effect | metabolised at 0.5 h, 25 µM [18]: 60%
CCCCCCCCCCc1c(C)c(N(C)C)nc(C)c1O | 49 | 35 | 8 | Active | Active | 78 | 60 | 89 | 87 | 40 | 2 | 34 | 84 | 86 | 19 | 87 | 86 | Dose-dependent effect | Dose-dependent effect | Dose-dependent effect | inhibition [22]: Dose-dependent effect; remaining at 0.5 h, 25 µM [23]: 70%
CCCCCCCCCCCCCCCCc1nc(N2CCC2)c(C)c(C)c1O | 93 | 94 | 95 | Active | Active | 68 | 54 | 85 | 92 | 70 | 38 | 54 | 70 | 87 | 13 | 82 | 81 | Dose-dependent effect | Dose-dependent effect | Dose-dependent effect | remaining at 0.5 h, 25 µM [23]: 95%
CCCCCCCCCCCCCCCCCCCc1c(C)c(N(C)C)nc(C)c1O | 98 | 83 | 81 | inactive | inactive | 42 | 23 | 64 | 106 | 103 | 86 | 20 | 50 | 87 | 8 | 8 | 87 | Dose-dependent effect | Dose-dependent effect | Dose-dependent effect | remaining at 0.5 h, 25 µM [23]: 50%
CCCCCCCCCCCCCCCCc1c(C)c(N2CCC2)nc(C)c1O | 95 | 89 | 79 | Active | Active | 72 | 55 | 89 | 98 | 76 | 50 | 58 | 79 | 92 | 18 | 95 | 92 | Dose-dependent effect | Dose-dependent effect | Dose-dependent effect | remaining at 0.5 h, 25 µM [23]: 95%
CCCCCCCCCCCCCCCCCCCc1nc(N(C)C)c(C)c(C)c1O | 93 | 88 | 85 | inactive | inactive | 44 | 24 | 65 | 102 | 102 | 99 | 17 | 38 | 76 | 4 | 7 | 66 | Dose-dependent effect | Dose-dependent effect | Dose-dependent effect | remaining at 0.5 h, 25 µM [23]: 50%
